Reference: ChEMBL document CHEMBL1125104, “Long-acting dihydropyridine calcium antagonists. 5. Synthesis and structure-activity relationships for a series of 2-[[(N-substituted-heterocyclyl)ethoxy]methyl]-1,4-dihydropyridine calcium antagonists” (J Med Chem, 1990)

Columns and labels:
[1] = organism: Cavia porcellus; test: Concentration required to depress contraction in the Langendorff-perfused guinea pig heart; format: functional
Procedure, shortened: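 Langendorff-perfused guinea pig heart, in vitro. The negative inotropic effect is given as IC25, the concentration that depresses contraction by 25%.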

[2] = organism: Rattus norvegicus; test: Concentration required to block Ca+2-induced contraction of K+ depolarized rat aorta; format: functional
Procedure, shortened: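 Isolated rat aorta depolarized with potassium; contraction triggered by added calcium. IC50 is the concentration that inhibits the calcium-induced contraction by 50%.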

[3] = […] of rat aorta to […] of guinea pig; format: functional
[4] = Half life of the compound
[5] = system: Canis familiaris; test: Coronary vasodilator activity in anesthetized dogs at the dose of 150 ug/kg (iv); format: functional, Canis lupus familiaris

Row | Structure (SMILES) | pIC25 [1] | IC50 [2] [nM] | Selectivity index [3] | half-life [4] [min] | Decrease [5] [%]
1 | CCO/C(O)=C1\C(COCCN2C(=O)CNC2=O)=NC(C)=C(C(=O)OC)C1c1ccccc1Cl (stereo not given) | 6.8 | 31.6 | 5 | – | –
2 | CCO/C(O)=C1\C(COCCn2nncc2C(N)=O)=NC(C)=C(C(=O)OC)C1c1ccccc1Cl (stereo not given) | 6.3 | 100 | 5 | – | –
3 | CCO/C(O)=C1\C(COCCn2ccnn2)=NC(C)=C(C(=O)OC)C1c1cccc(Cl)c1Cl (stereo not given) | 7.3 | 5.01 | 10 | 30 | 79
4 | CCOC(=O)c1cn(CCOCC2=NC(C)=C(C(=O)OC)C(c3ccccc3Cl)/C2=C(\O)OCC)nn1 (stereo not given) | 7 | 50.1 | 2 | – | –
5 | CCOC(=O)c1cnnn1CCOCC1=NC(C)=C(C(=O)OC)C(c2ccccc2Cl)/C1=C(\O)OCC (stereo not given) | 6.9 | 100 | 1.3 | – | –
6 | CCO/C(O)=C1\C(COCCn2cc(N)nc2O)=NC(C)=C(C(=O)OC)C1c1ccccc1Cl (stereo not given) | <6 | 31.6 | >32 | – | –
7 | CCO/C(O)=C1\C(COCCN2CC(=O)N=C2N)=NC(C)=C(C(=O)OC)C1c1ccccc1Cl (stereo not given) | 6.1 | 20 | 40 | – | –
8 | CCO/C(O)=C1\C(COCCn2c(N)cnc2O)=NC(C)=C(C(=O)OC)C1c1ccccc1Cl (stereo not given) | 6 | 158 | 6 | – | –
9 | CCO/C(O)=C1\C(COCCn2ccnn2)=NC(C)=C(C(=O)OC)C1c1ccccc1Cl (stereo not given) | 7.3 | 15.8 | 3 | – | –
10 | CCO/C(O)=C1\C(COCCN2CC(=O)N(C)C2=O)=NC(C)=C(C(=O)OC)C1c1ccccc1Cl (stereo not given) | 6.4 | 25.1 | 16 | – | –
11 | CCO/C(O)=C1\C(COCCn2cc(C(N)=O)nn2)=NC(C)=C(C(=O)OC)C1c1cccc(Cl)c1Cl (stereo not given) | 6.6 | 3.16 | 80 | 20 | 54
12 | CCO/C(O)=C1\C(COCCn2nncc2C(N)=O)=NC(C)=C(C(=O)OC)C1c1cccc(Cl)c1Cl (stereo not given) | 6.5 | 15.8 | 20 | – | –
13 | CCO/C(O)=C1\C(COCCN2CC(=O)N=C2N)=NC(C)=C(C(=O)OC)C1c1cccc(Cl)c1Cl (stereo not given) | – | – | – | > 180 | 60
14 | CCO/C(O)=C1\C(COCCN2CC(=O)NC2=O)=NC(C)=C(C(=O)OC)C1c1ccccc1Cl (stereo not given) | 6.3 | 20 | 25 | – | –
15 | CCO/C(O)=C1\C(COCCn2cc(C(N)=O)nn2)=NC(C)=C(C(=O)OC)C1c1ccccc1Cl (stereo not given) | <6 | 20 | >50 | – | –
16 | CCO/C(O)=C1\C(COCCn2c(C)nc(C)c2C)=NC(C)=C(C(=O)OC)C1c1ccccc1Cl (stereo not given) | 7.5 | 5.01 | 6 | – | –
17 | CCO/C(O)=C1\C(COCCn2ccnc2C)=NC(C)=C(C(=O)OC)C1c1ccccc1Cl (stereo not given) | 7.8 | 2.51 | 6 | – | –
18 | CCO/C(O)=C1\C(COCCN2CC(=O)NC2=O)=NC(C)=C(C(=O)OC)C1c1cccc(Cl)c1Cl (stereo not given) | 7.1 | 3.16 | 25 | 30 | 65
19 | CCO/C(O)=C1\C(COCCn2cc(N)n(C)c2=O)=NC(C)=C(C(=O)OC)C1c1ccccc1Cl (stereo not given) | 6.2 | 25.1 | 25 | – | –
20 | CCO/C(O)=C1\C(COCCn2cnc3ccccc32)=NC(C)=C(C(=O)OC)C1c1ccccc1Cl (stereo not given) | 7.2 | 20 | 3 | – | –
21 | CCO/C(O)=C1\C(COCCN2CC(=O)N(C)C2=O)=NC(C)=C(C(=O)OC)C1c1cccc(Cl)c1Cl (stereo not given) | 7.2 | – | – | 10 | 50
22 | CCOC(=O)C1=C(COCCN)NC(C)=C(C(=O)OC)C1c1ccccc1Cl (stereo not given) [AMLODIPINE] | 7.2 | 7.94 | 8 | – | –
23 | COC(=O)C1=C(C)NC(C)=C(C(=O)OC)C1c1ccccc1[N+](=O)[O-] [NIFEDIPINE] | 7.5 | – | 8 | 36 | 77
